Most compounds without a hit are left out; they make up all but 2.3% or so of the library.
EBNA-1 inhibitor – EBNA-1 DNA-binding inhibitors, primary screen, biochemical, fluorescence polarization; 0.34% of 300,000 active; inhibition, % at 14.8 µM; AID 1950, 2009; in the data active means inhibition above about 28%
GPR7 antagonist – GPR7 receptor antagonists, primary screen, cell-based, fluorescence, single concentration; Neuropeptides B/W receptor type 1 (Homo sapiens), P48145; GPR7-expressing cells, fluorescence antagonist assay; inhibition, % at 4.4 µM; 1.1% of 290,000 active; AID 1861, 2009; in the data active means inhibition above about 16%, passing the limit was not always enough;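 further: cells stimulated with the agonist NPW; 0% = agonist with vehicle and 100% = vehicle without agonist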
HCV core dimer – inhibitors of HCV core protein dimerization, primary screen, biochemical, TR-FRET, high-throughput | 0.33% of 300,000 active | inhibition, % at 5 µM | TR-FRET GST/Flag-core106 dimerization, 1536-well;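 active means inhibition above the mean of all tested compounds plus 3 SD, set per screening campaign, cut at about 45% in these data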
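System: GST/Flag-tagged HCV core106 proteins. Incubation: compound-protein-antibody incubation 4 h at 22.5 °C. Technique: HTRF with 340 nm excitation, 617/671 nm emission. Medium: KF-containing HEPES buffer, pH 7.45, DTT, CHAPS, BSA. Read-out: inhibition (%) from 671 over 617 nm ratio. Also added: Eu(K)-anti-GST 90 ng/mL plus XL665-anti-Flag 1 µg/mL.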
NS3 helicase inh – inhibitors of HCV NS3 helicase, primary screen, biochemical, Cy5 molecular beacon fluorescence; Hepatitis C virus NS3 helicase; NS3 helicase DNA unwinding; inhibition, % at 10.9 µM; 0.56% of 290,000 active; AID 1800, 2009;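 active means inhibition above the mean of all tested compounds plus 3 SD, set per campaign, cut at about 35% in these data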;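 further: 0% = DMSO wells and 100% = thioflavine S control wells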
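System: NS3 helicase fragment of HCV / Schedule: 1 h at 25 °C / Control set: DMSO alone as 0% and 110 µM thioflavine S as 100% / Reagent: Cy5/quencher beacon DNA duplex and ATP to start / Technique: Cy5 fluorescence / Replication: singlicate / Evaluation: % inhibition of end-to-start signal ratio versus controls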
ZTA DNA inh – ZTA (EBV) inhibition in EBNA-1 counter-screen | P03206 | ZTA-DNA binding, fluorescence polarization | inhibition, % at 11 µM | 0.15% of 320,000 active | AID 2234; in the data active means inhibition above about 33%
Target sequence (P03206 whole entry, looked up): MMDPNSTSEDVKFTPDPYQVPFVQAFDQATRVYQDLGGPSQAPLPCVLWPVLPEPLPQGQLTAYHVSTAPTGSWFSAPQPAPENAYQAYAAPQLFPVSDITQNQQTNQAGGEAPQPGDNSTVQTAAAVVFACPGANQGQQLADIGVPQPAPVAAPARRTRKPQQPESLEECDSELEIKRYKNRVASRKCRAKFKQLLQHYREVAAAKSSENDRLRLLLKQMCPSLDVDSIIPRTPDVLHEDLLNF
EBV gp42 block – Epstein-Barr virus gp42 inhibitors, primary screen, biochemical, uHTS, fluorescence polarization. Glycoprotein 42 (Epstein-Barr virus (strain AG876)), Q1HVG2. Fluorescence polarization binding assay, mP read-out. inhibition, % (tested at 21.74 µM). 0.42% of 220,000 active. AID 1085, 2008; in the data active means inhibition above about 50%
Target sequence (Q1HVG2 whole entry, looked up): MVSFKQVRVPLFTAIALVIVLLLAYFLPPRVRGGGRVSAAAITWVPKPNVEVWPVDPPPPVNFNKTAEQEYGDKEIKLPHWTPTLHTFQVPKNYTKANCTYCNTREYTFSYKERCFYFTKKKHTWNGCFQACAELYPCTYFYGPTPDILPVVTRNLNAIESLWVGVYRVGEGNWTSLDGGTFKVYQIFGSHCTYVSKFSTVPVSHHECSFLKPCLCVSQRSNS
NS3 hel confirm – HCV NS3 helicase inhibitors, retest, confirmation, biochemical, Cy5 molecular beacon fluorescence, triplicate. shares compounds with NS3 helicase inh. NS3 helicase DNA unwinding. 31% of 1,600 active. inhibition, % at 10.9 µM;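 active means inhibition above the mean of all tested compounds plus 3 SD, cutoff set per campaign, cut at about 36% in these data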
FID counter trip – compounds displacing fluorescent DNA intercalator, artefact control for HCV NS3 helicase inhibitor project, biochemical, FID fluorescence, triplicate; shares compounds with NS3 helicase inh; DNA fluorescent intercalator displacement; inhibition, % at 7.9 µM; 4% of 1,600 active; in the data active means inhibition above about 37%;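 further: 0% = vehicle and 100% = reference compound; higher means more displacement of ethidium bromide from the DNA hairpin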
* hit, by the source's call; . = no result shown.

SMILES	EBNA-1 inhibitor	GPR7 antagonist	HCV core dimer	NS3 helicase inh	ZTA DNA inh	EBV gp42 block	NS3 hel confirm	FID counter trip
CCC1CCCCN1C(=O)/C=C/c1ccc2c(c1)OCO2 (centres undefined)	10	-13	6	-1	6	.	.	.
O=C(Nc1ccccc1)c1cccc(N2C(=O)C3C4C=CC(C5CC45)C3C2=O)c1 (centres undefined)	-6	-10	0	-5	2	.	.	.
CCN1CCc2c(sc(N)c2C#N)C1	6	-11	-5	-1	6	-4	.	.
CCc1ccc(NC(=O)Cc2ccc(OC)cc2)cc1	3	6	-3	0	1	-14	.	.
CCNc1nnc(-c2ccc(C)cc2)o1	7	-5	0	52*	4	-17	4	2
Cc1cccc(NC(=O)N2C3CCCC2CC(NC(=O)C(C)(C)C)C3)c1 (centres undefined)	15	1	-5	2	-1	.	.	.
COc1ccc(NC(=O)c2ccc(NC3=NC4CS(=O)(=O)CC4S3)cc2)cc1 (centres undefined)	10	-7	-1	47*	0	.	-4	11
COc1ccc(C(=O)N2CCCC(C(=O)N3CCN(c4ccccc4)CC3)C2)cc1 (centres undefined)	2	-18	4	7	-16	-10	.	.
CC(C)c1ccc(OCC(=O)N(Cc2ccco2)C2CCS(=O)(=O)C2)cc1 (centres undefined)	-17	13	-6	48*	-5	.	-15	-29
Cc1onc(-c2ccccc2)c1C(=O)N1CCCC(C(F)(F)F)C1 (centres undefined)	3	-13	1	-1	8	.	.	.
CC(C(=O)O)N1C(=O)C2C3CC(C2C1=O)C1C(c2ccccc2)c2sc(=O)[nH]c2SC31 (centres undefined)	7	-11	-13	75*	-17	11	-15	-7
O=C(N/N=C/c1cc(Br)cc(Br)c1O)c1ccncc1	-15	-9	-12	14	-2	21	.	.
O=C(OCc1cc(=O)n2c(n1)sc1ccccc12)c1ccc(O)cc1O	15	-3	42	36*	-11	36	30	1
Cc1ccc(-n2c(SCC(=O)O)nc3sc4c(c3c2=O)C(C)CCC4)cc1 (centres undefined)	-5	-16	-9	55*	2	.	66*	-15
O=C(CC(SCc1ccco1)c1ccc(O)cc1)c1cccs1 (centres undefined)	-2	2	1	69*	-18	9	0	-11
Cc1ccc(-c2nn3c(C)nnc3s2)cc1NC(=O)c1ccc(-c2cccc(Cl)c2)o1	.	3	.	60*	.	-41	-8	-27
Nn1c(Nc2ccccc2)nc2sc3c(c2c1=O)CCC3	.	-4	.	-9	.	-2	.	.
COc1ccccc1/C=C1\SC(=S)N(CCC(=O)Nc2ccc(C(=O)O)c(O)c2)C1=O	19	3	9	3	12	.	.	.
CCOc1cccc(=O)c2c(C)n(CC(=O)c3ccccc3)c(C)c12	4	1	37	27	6	-3	.	.
O=C(O)C1CCN(c2nc(-c3ccccc3)c3cc(Br)ccc3n2)CC1	-6	20	5	48*	5	.	69*	-12
S=c1[nH]nc(COc2ccc(Cl)cc2)n1Cc1ccco1	-6	5	-1	36*	-17	0	3	-24
COc1ccc([C@H]2CC(=O)C=C(c3ccc(F)cc3OCc3ccccc3)C2)cc1OC	.	.	.	.	-5	.	.	.
COC(=O)CC1(C(=O)OC)Oc2ccc(Br)cc2C(=O)N1c1ccc(Br)cc1Cl (centres undefined)	3	0	1	-7	4	-3	.	.
CN1CCc2c(sc3c2C(=O)NC(c2ccccc2)N3)C1 (centres undefined)	9	-2	-1	6	16	-57	.	.
CC(C)N1CCC(N2CCN(C/C=C/c3ccccc3)CC2CCO)CC1 (centres undefined)	-19	0	-1	-10	9	-10	.	.
